Reference: ChEMBL document CHEMBL2169747, “Synthesis and biological properties of highly sequence-specific-alkylating N-methylpyrrole-N-methylimidazole polyamide conjugates” (J Med Chem, 2012)

Columns and labels:
Assay type in all cases: functional
A549 [1] = experiment: Downregulation of Q5WOV6 gene expression in human A549 cells at 26 nM after 12 hrs by microarray analysis relative to control
Method in brief: (§1)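 A549 cells (RPMI-1640, 10% heat-inactivated FBS, penicillin/streptomycin, 37 °C, 5% CO2) seeded at 4 × 10^5 per 60 mm dish. Exposed 12 h to conjugate at 21, 26, 34 or 100 nM in medium with 0.1% DMSO, against 0.1% DMSO control. Whole-genome (~25 000 genes) expression profiled by microarray.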

A549 [2] = experiment: Downregulation of SLC4A4 gene expression in human A549 cells at 26 nM after 12 hrs by microarray analysis relative to control; method in brief: as §1
A549 [3] = experiment: Upregulation of GDF15 gene expression in human A549 cells at 26 nM after 12 hrs by microarray analysis relative to control
Method in brief: (§2)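 4 ×10^5 A549 cells seeded per 60 mm dish and treated 12 h with conjugate (21, 26, 34 or 100 nM) in medium; control medium contained 0.1% DMSO, with conjugates added as 0.1% DMSO solutions. Whole human genome (~25 000 genes) expression profiled by microarray against the DMSO control. A549 culture: RPMI-1640 with 10% heat-inactivated FBS, penicillin/streptomycin, 37 °C, 5% CO2.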

A549 [4] = experiment: Downregulation of TNIK gene expression in human A549 cells at 26 nM after 12 hrs by microarray analysis relative to control; method in brief: as §1
A549 [5] = experiment: Downregulation of RABGAP1L gene expression in human A549 cells at 26 nM after 12 hrs by microarray analysis relative to control; method in brief: as §1
A549 [6] = experiment: Downregulation of ACTG gene expression in human A549 cells at 26 nM after 12 hrs by microarray analysis relative to control
Method in brief: (§3)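 A549 cells, 4 × 10^5 per 60 mm dish, were exposed to conjugate for 12 h in medium with 0.1% DMSO; vehicle control was 0.1% DMSO. Whole human genome (~25 000 genes) expression was profiled by microarray and expression compared with the control.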

A549 [7] = experiment: Downregulation of OR1C1 gene expression in human A549 cells at 34 nM after 12 hrs by microarray analysis relative to control; method in brief: as §1
A549 [8] = experiment: Upregulation of GLS2 gene expression in human A549 cells at 34 nM after 12 hrs by microarray analysis relative to control; method in brief: as §2
A549 [9] = experiment: Upregulation of U124 gene expression in human A549 cells at 34 nM after 12 hrs by microarray analysis relative to control; method in brief: as §2
A549 [10] = experiment: Downregulation of Q8NBA2 gene expression in human A549 cells at 34 nM after 12 hrs by microarray analysis relative to control; method in brief: as §1
A549 [11] = experiment: Downregulation of DPYD gene expression in human A549 cells at 34 nM after 12 hrs by microarray analysis relative to control; method in brief: as §3
A549 [12] = experiment: Downregulation of LAMA2 gene expression in human A549 cells at 34 nM after 12 hrs by microarray analysis relative to control; method in brief: as §3
A549 [13] = experiment: Downregulation of NP_115632.1 gene expression in human A549 cells at 34 nM after 12 hrs by microarray analysis relative to control; method in brief: as §3
A549 [14] = experiment: Upregulation of MDM2 gene expression in human A549 cells at 34 nM after 12 hrs by microarray analysis relative to control; method in brief: as §2

Row | SMILES | fold change (FC) (A549 [1]) | fold change (FC) (A549 [2]) | fold change (FC) (A549 [3]) | fold change (FC) (A549 [4]) | fold change (FC) (A549 [5]) | fold change (FC) (A549 [6]) | fold change (FC) (A549 [7]) | fold change (FC) (A549 [8]) | fold change (FC) (A549 [9]) | fold change (FC) (A549 [10]) | fold change (FC) (A549 [11]) | fold change (FC) (A549 [12]) | fold change (FC) (A549 [13]) | fold change (FC) (A549 [14])
1 | CC(=O)Nc1cn(C)c(C(=O)Nc2cc(C(=O)Nc3cc(C(=O)NCCC(=O)Nc4cc(C(=O)NCCCC(=O)Nc5cc(C(=O)NCCC(=O)Nc6cn(C)c(C(=O)Nc7ccc8[nH]c(C(=O)N9CC(CCl)c%10c9cc(O)c9ccccc%109)cc8c7)n6)n(C)c5)n(C)c4)n(C)c3)n(C)c2)n1 (racemic) | 0.324 | 0.273 | 5.5 | 0.312 | 0.155 | 0.311 | – | – | – | – | – | – | – | –
2 | CC(=O)Nc1cn(C)c(C(=O)Nc2cn(C)c(C(=O)Nc3cc(C(=O)NCCC(=O)Nc4cc(C(=O)NCCCC(=O)Nc5cn(C)c(C(=O)NCCC(=O)Nc6cn(C)c(C(=O)Nc7ccc8[nH]c(C(=O)N9CC(CCl)c%10c9cc(O)c9ccccc%109)cc8c7)n6)n5)n(C)c4)n(C)c3)n2)n1 (racemic) | – | – | – | – | – | – | 0.324 | 6.7 | 5.6 | 0.276 | 0.103 | 0.3 | 0.273 | 8.9
